Assays:
[1] = AUC (0 to 24 hrs) in cynomolgus monkey at 2 mg/kg, po; format: ADME, organism-based, Macaca fascicularis; design: time < 24 hr, dose 2 mg/kg, route oral; conditions: plasma
Outline: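 Compound given iv and po as single doses; vehicles: mouse iv PEG 400, po OraPlus; dog iv DMSO, po 1% Tween-80/2% HPMC/97% water; cynomolgus iv propylene glycol, po suspension.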

[2] = tested on: HT-29; test: Antitumor activity in human HT29 cell xenografted CD1 nu/nu mouse assessed as inhibition of tumor growth at 30 mg/kg, po qd for 14 days; format: functional; conditions: HT-29, 336 h, read-out: TGI
Outline: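 Female CD-1 nu/nu mice, 4–8 weeks, implanted sc in hind flank with 1 × 10^7 HT29 (DMEM high glucose, 5% FBS) or Calu-6 (RPMI 1640, 10% FBS) cells; treatment began at 13–14 days (~300 mm3). Methanesulfonate salt given po qd in OraPlus for 14 days; caliper volumes twice weekly; n = 10/group; RMANOVA with Scheffé test.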

[3] = tested on: Liver microsomes; test: Metabolic stability assessed as covalent binding in presence of NADPH and GSH in human liver microsomes at 10 uM after 1 hr; format: ADME, Microsome
Outline: (§1)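 14C-labelled compound at 10 µM with human or rat liver microsomes (1 mg/mL) in 0.1 M potassium phosphate pH 7.4, with or without 1 mM NADPH and 1 mM glutathione, 60 min; quenched with ice-cold acetonitrile. Pellet washed with 80% methanol and ethanol/ether, solubilized, protein by BCA, radioactivity by scintillation counting.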

[4] = tested on: Liver microsomes; test: Metabolic stability assessed as covalent binding in presence of NADPH in rat liver microsomes at 10 uM after 1 hr; format: ADME, Microsome; outline: as §1
[5] = molecular target: T1, Aurora kinase A (Homo sapiens, UniProt O14965); test: Inhibition of Aurora A
T1 sequence (O14965 whole entry): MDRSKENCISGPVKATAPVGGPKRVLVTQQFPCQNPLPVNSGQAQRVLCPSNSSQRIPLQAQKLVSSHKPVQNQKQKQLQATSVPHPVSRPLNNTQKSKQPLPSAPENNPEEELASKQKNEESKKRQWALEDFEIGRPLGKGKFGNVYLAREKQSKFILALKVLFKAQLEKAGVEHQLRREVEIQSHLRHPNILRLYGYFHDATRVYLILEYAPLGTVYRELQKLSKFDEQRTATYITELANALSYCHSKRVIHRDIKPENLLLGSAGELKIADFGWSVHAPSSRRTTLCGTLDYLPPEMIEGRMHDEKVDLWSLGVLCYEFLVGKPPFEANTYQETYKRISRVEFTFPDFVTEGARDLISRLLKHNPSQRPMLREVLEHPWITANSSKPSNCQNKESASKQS

Q: With COc1cc2nccc(Oc3ccc4c(C(N)=O)cccc4c3)c2cc1OC as the molecule, how does the AUC(0-t) at 24 h [1] read?
A: 1.36 µg·h/mL

Q: What about the inhibition in vivo at 30 mg/kg [2] of the same molecule?
A: 94%

Q: And the Stability [3]?
A: 3.2 pmol/mg/h

Q: And the Stability [4]?
A: 39 pmol/mg/h

Q: What about the IC50 [5] of the same molecule?
A: 5 µM
